Experimental data collected from several papers.
Observed: enzyme activity
Action: inhibitor
LCK: Tyrosine-protein kinase Lck (LCK, Homo sapiens, UniProt P06239)

| target | technique | tested at | remaining activity [%] | Compound |
| --- | --- | --- | --- | --- |
| LCK |  | 1 µM | 42 | Cc1[nH]c(/C=C2\C(=O)Nc3ccc(F)cc32)c(C)c1C(=O)N[C@H]1CCN(C(=O)N(C)C)C1 |
| LCK |  | 0.5 µM | ≤ 50 | Cc1ccc(NC(=O)c2ccc(CN3CCN(C)CC3)cc2)cc1Nc1nccc(-c2cncc(-c3oncc3C)c2)n1 |
| LCK |  | 10 µM | 118 | CCN(CC)c1ccc(C2=NNC(=O)CC2C)cc1[N+](=O)[O-] (stereo not drawn) |
| LCK |  | 5 µM | 99.1 | O=C(Nc1cnn(-c2csc(C(=O)NC3COC3)c2)c1)Nc1ccccc1Cl |
| LCK | radiometric | 1 µM | 60 | COc1cc(Nc2cnc(C#N)c(O[C@H](C)CN(C)C)n2)ncc1-c1cnn(C)c1 |
| LCK |  | 10 µM | 54 | Cn1c(=O)n(-c2ccc(C(C)(C)C#N)cc2)c2c3cc(-c4cnc5ccccc5c4)ccc3ncc21 |
| LCK | radiometric | 1 µM | 80 | CC(C)(C)c1nc2c(s1)c1nc(N)ncc1c1ccc(NS(=O)(=O)c3c(F)cccc3F)c(F)c12 |
| LCK |  | 0.5 µM | 98 | Oc1cccc(-c2nc(N3CCOCC3)c3oc4ncccc4c3n2)c1 |
| LCK |  | 1 µM | 75 | COc1cc(Cl)c(C(=O)N[C@@H](CN[C@H]2CC[C@@H](N)CC2)Cc2ccc(C#N)cc2)cc1-c1ccc(CN[C@H](C)c2ccc(C)cc2)o1 |
| Tyrosine-protein kinase Lck, phosphorylated (LCK, Homo sapiens, UniProt P06239) |  | 10 µM | 0 | Cc1ccc(NC(=O)c2ccc(C)c(C(F)(F)F)c2)cc1C#Cc1nn(C2CCC(O)CC2)c2ncnc(N)c12 (stereo not drawn) |
| LCK |  | 0.5 µM | 98.9 | CC(C)N(CCC(=O)c1ccc2ccccc2c1)Cc1ccccc1 |
| LCK |  | 10 µM | 85 | Oc1cccc(-c2nc(N3CCOCC3)c3oc4ncccc4c3n2)c1 |
| LCK |  | 1 µM | 11.1 | CC(C)(O)[C@H]1CC[C@H](Nc2ccc3ncc(-c4cccc(C(F)(F)F)c4)n3n2)CC1 |
| LCK |  | 0.5 µM | 88.2 | O=C1Nc2ccc(Cl)cc2C1=Cc1cc(Cl)c(O)c(Cl)c1 |
| LCK | radiometric | 1 µM | 100 | Cc1cnc(NC2CCOCC2)nc1-n1cnc(C(=O)NC(CN)c2cc(F)cc(Cl)c2)c1 (stereo not drawn) |
| LCK |  | 0.5 µM | 78.2 | N#CCCc1ccc2c(c1)-c1[nH]c3ccc([N+](=O)[O-])cc3c1CC(=O)N2 |
| LCK |  | 10 µM | 21 | CCCOc1ccc(OC)c(F)c1C(=O)c1ccc(C(=O)N[C@@H]2CNC[C@H]2NC(=O)c2ccc3[nH]ncc3c2)cc1 |
| LCK |  | 0.5 µM | 98.4 | O=C1NC(=O)c2cc(Nc3ccc(F)cc3)c(Nc3ccc(F)cc3)cc21 |
| LCK |  | 10 µM | 49 | Nc1nc(Nc2ccccc2)sc1C(=O)c1c(F)cccc1F |
| LCK |  | 0.5 µM | 95 | C[S+]([O-])c1ccc(-c2nc(-c3ccncc3)c(-c3ccc(F)cc3)[nH]2)cc1 (stereo not drawn) |
| LCK |  | 10 µM | 85 | CC(C)(C)C(=O)c1sc(NC2CCCCC2)nc1N |
